Laboratory results as given in ChEMBL document CHEMBL4177761, “Highlights of the Structure-Activity Relationships of Benzimidazole Linked Pyrrolidines Leading to the Discovery of the Hepatitis C Virus NS5A Inhibitor Pibrentasvir (ABT-530)” (J Med Chem, 2018).
Residue numbers refer to the chain shown, from its start. ≈ marks a conversion by molar mass, not a printed value.

Legend:
[1] = Drug level in mouse at 3 mg/kg, po at 24 hrs by LC-MS method; assay type: ADME, organism-based; details: in vivo, read-out: Drug uptake
How it was run: (§1)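 Single dose, 3 mg/kg, in mouse or rat. IV vehicle: DMSO:Tween 80:PEG-400:D5W 2:5:20:73 (v/v). PO vehicle: Phosol 53 MCT:PEG-400:Poloxamer 124:Cremophor RH40 40:20:20:20 (w/w). Acetonitrile protein precipitation, then LC-MS/MS in negative-ion MRM against an internal standard; LOQ ~20 ng/mL.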

[2] = AUC (0 to infinity) in mouse at 3 mg/kg, po by LC-MS method; assay type: ADME, organism-based; set-up: dose 3 mg/kg, route oral, time infinity; details: in vivo; how it was run: as §1
[3] = Tmax in mouse at 3 mg/kg, po by LC-MS method; assay type: ADME, organism-based; details: in vivo
[4] = Cmax in mouse at 3 mg/kg, po by LC-MS method; assay type: ADME, organism-based; set-up: dose 3 mg/kg, route oral; details: in vivo; how it was run: as §1
[5] = Half life in mouse at 3 mg/kg, iv by LC-MS method; assay type: ADME, organism-based; details: in vivo; how it was run: as §1
[6] = system: T1, Nonstructural protein 5A (Hepatitis C virus), Q5L478 [Y93H]; test: Inhibition of NS5A Y93H mutant in HuH7 cell infected HCV genotype 1a H77 assessed as decrease in viral replication after 4 days by luciferase reporter gene assay relative to wild type protein; details: Hepatitis C virus (isolate H77)
T1 sequence (whole entry): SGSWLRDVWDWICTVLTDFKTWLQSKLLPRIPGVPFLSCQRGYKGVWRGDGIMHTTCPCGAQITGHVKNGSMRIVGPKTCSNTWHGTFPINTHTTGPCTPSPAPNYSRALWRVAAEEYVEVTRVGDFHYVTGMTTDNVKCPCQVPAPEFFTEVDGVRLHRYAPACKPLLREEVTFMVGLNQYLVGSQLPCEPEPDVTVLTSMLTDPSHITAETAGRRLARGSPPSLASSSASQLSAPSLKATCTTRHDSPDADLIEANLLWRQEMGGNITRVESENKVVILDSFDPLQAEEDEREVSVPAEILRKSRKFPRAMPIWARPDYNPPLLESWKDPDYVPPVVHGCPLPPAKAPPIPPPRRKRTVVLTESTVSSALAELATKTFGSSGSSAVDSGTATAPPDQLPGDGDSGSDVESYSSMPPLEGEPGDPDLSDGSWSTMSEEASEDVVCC
How it was run: (§2)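 Stable subgenomic luciferase replicons in Huh-7 cells: genotype 1a-H77 carrying NS5A substitutions M28T, Q30E, Q30R, Y93C, Y93H or Y93N, tested alongside the wild-type replicon. Cells are incubated 4 days with compound in DMEM with 5% FBS. Luciferase read-out, EC50 by 4-parameter logistic fit, and fold change versus wild type.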

[7] = AUC (0 to infinity) in mouse at 3 mg/kg, iv by LC-MS method; assay type: ADME, organism-based; set-up: dose 3 mg/kg, route intravenous, time infinity; details: in vivo; how it was run: as §1
[8] = Plasma clearance in mouse at 3 mg/kg, iv by LC-MS method; assay type: ADME, organism-based; how it was run: as §1
[9] = Volume of distribution at steady state during terminal phase in mouse at 3 mg/kg, iv by LC-MS method; assay type: ADME, organism-based; details: in vivo, read-out: Vbeta
How it was run: (§3)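 Mice received a single 3 mg/kg IV dose in 2:5:20:73 (v/v) DMSO:Tween 80:PEG-400:D5W. Heparinized plasma taken at 0.1, 0.25, 0.5, 1, 2, 4, 6, 9, 12 and 24 h. Samples precipitated with acetonitrile and assayed by negative-ion MRM LC-MS. Quantified by unweighted linear regression of parent/internal-standard area ratio against spiked standards; LOQ ~20 ng/mL.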

[10] = Oral bioavailability in mouse at 3 mg/kg by LC-MS method; assay type: ADME, organism-based; details: in vivo; how it was run: as §1
[11] = system: T2, Nonstructural protein 5A (Hepatitis C virus), Q5L478 [Y93C]; test: Inhibition of NS5A Y93C mutant in HuH7 cell infected HCV genotype 1a H77 assessed as decrease in viral replication after 4 days by luciferase reporter gene assay relative to wild type protein; details: Hepatitis C virus (isolate H77); how it was run: as §2
T2 sequence (whole entry): T1 sequence (whole entry) with H93C

[12] = system: T1, Nonstructural protein 5A (Hepatitis C virus), Q5L478 [Y93H]; test: Inhibition of NS5A Y93H mutant in HuH7 cell infected HCV genotype 1b Con1 assessed as decrease in viral replication after 4 days by luciferase reporter gene assay relative to wild type protein; details: Hepatitis C virus (isolate Con1)
How it was run: as §2, with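 “1b-Con1” for “1a-H77”, “NS5A” for “NS5A substitutions M28T, Q30E, Q30R, Y93C,”, “from a” for “by”, “expressed as” for “and”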

[13] = Volume of distribution at steady state in mouse at 3 mg/kg, iv by LC-MS method; assay type: ADME, organism-based; details: in vivo, read-out: Vdss; how it was run: as §3
[14] = target: T3, Nonstructural protein 5A (Hepatitis C virus) (UniProt Q5L478); test: Inhibition of NS5A Q30R mutant in HuH7 cell infected HCV genotype 1a H77 assessed as decrease in viral replication after 4 days by luciferase reporter gene assay relative to wild type protein; details: Hepatitis C virus (isolate H77); how it was run: as §2
T3 sequence (whole entry): T1 sequence (whole entry) with H93Y

[15] = Half life in mouse at 3 mg/kg, po by LC-MS method; assay type: ADME, organism-based; details: in vivo; how it was run: as §1
[16] = target: T3, Nonstructural protein 5A (Hepatitis C virus); test: Inhibition of NS5A M28T mutant in HuH7 cell infected HCV genotype 1a H77 assessed as decrease in viral replication after 4 days by luciferase reporter gene assay relative to wild type protein; details: Hepatitis C virus (isolate H77); how it was run: as §2
[17] = system: T4, Nonstructural protein 5A (Hepatitis C virus), Q5L478 [Y93N]; test: Inhibition of NS5A Y93N mutant in HuH7 cell infected HCV genotype 1a H77 assessed as decrease in viral replication after 4 days by luciferase reporter gene assay relative to wild type protein; details: Hepatitis C virus (isolate H77); how it was run: as §2
T4 sequence (whole entry): T1 sequence (whole entry) with H93N

[18] = Solubility of the compound by CLND method; assay type: physicochemical
[19] = Lipophilicity, log D of the compound by HPLC method; assay type: physicochemical
[20] = Volume of distribution at steady state during terminal phase in mouse at 5 mg/kg, iv by LC-MS method; assay type: ADME, organism-based; details: in vivo, read-out: Vbeta
[21] = Permeability of the compound by PAMPA; assay type: ADME; details: read-out: permeability
[22] = Intrinsic clearance in human microsomes; assay type: ADME, Microsome
[23] = Intrinsic clearance in rat microsomes; assay type: ADME, Microsome
[24] = Tmax in mouse at 5 mg/kg, po by LC-MS method; assay type: ADME, organism-based; details: in vivo
[25] = Volume of distribution at steady state in mouse at 5 mg/kg, iv by LC-MS method; assay type: ADME, organism-based; details: in vivo, read-out: Vdss
[26] = AUC (0 to infinity) in mouse at 5 mg/kg, iv by LC-MS method; assay type: ADME, organism-based; set-up: dose 5 mg/kg, time infinity, route intravenous; details: in vivo
[27] = target: T3, Nonstructural protein 5A (Hepatitis C virus); test: Inhibition of NS5A Q30E mutant in HuH7 cell infected HCV genotype 1a H77 assessed as decrease in viral replication after 4 days by luciferase reporter gene assay relative to wild type protein; details: Hepatitis C virus (isolate H77); how it was run: as §2
[28] = AUC (0 to infinity) in mouse at 5 mg/kg, po by LC-MS method; assay type: ADME, organism-based; set-up: dose 5 mg/kg, route oral, time infinity; details: in vivo

COC(=O)N[C@H](C(=O)N1CCC[C@H]1c1nc2cc(F)c([C@H]3CC[C@H](c4cc5[nH]c([C@@H]6CCCN6C(=O)[C@@H](NC(=O)OC)C(C)C)nc5cc4F)N3c3cc(F)c(N4CCC(c5ccc(F)cc5)CC4)c(F)c3)cc2[nH]1)C(C)C showed a concentration at 24 h [1] of 1710 nM, an AUC(0-inf) [2] of 26100 ng·h/mL and a Tmax [3] of 24 h. The Cmax [4] was 1710 nM.
Compound COC(=O)N[C@H](C(=O)N1CCC[C@H]1C(=O)Nc1ccc([C@@H]2CC[C@@H](c3ccc(NC(=O)[C@@H]4CCCN4C(=O)[C@@H](NC(=O)OC)C(C)C)cc3)N2c2ccc(C(C)(C)C)cc2)cc1)C(C)C [OMBITASVIR] has a half-life [5] of 11 h, a fold change (FC) [6] of 41400 and an AUC(0-inf) [7] of 26400 ng·h/mL. The clearance [8] was 1.83 mL/min/kg, the Vd [9] was 1.8 L/kg and the bioavailability [10] was 41.7%. For the same compound, the fold change (FC) [11] was 1680, the fold change (FC) [12] was 77 and the Vd [13] was 1.67 L/kg. For the same compound, the concentration at 24 h [1] was 205 nM, the fold change (FC) [14] was 800 and the half-life [15] was 11.7 h. It also gave a fold change (FC) [16] of 8960, an AUC(0-inf) [2] of 11000 ng·h/mL and a fold change (FC) [17] of 66700. It also gave a Tmax [3] of 7 h and a Cmax [4] of 636 nM.
For COC(=O)N[C@H](C(=O)N1CCC[C@H]1c1nc2cc([C@H]3CC[C@H](c4cc5nc([C@@H]6CCCN6C(=O)[C@@H](NC(=O)OC)C(C)C)[nH]c5cc4F)N3c3cc(F)c(N4CCC(c5ccccc5)CC4)c(F)c3)c(F)cc2[nH]1)C(C)C, the concentration at 24 h [1] was 754 nM, the AUC(0-inf) [2] was 14000 ng·h/mL and the Tmax [3] was 24 h. It also gave a Cmax [4] of 754 nM.
COC(=O)N[C@H](C(=O)N1CCC[C@H]1c1nc2ccc([C@H]3CC[C@H](c4ccc5nc([C@@H]6CCCN6C(=O)[C@@H](NC(=O)OC)C(C)C)[nH]c5c4)N3c3ccc(C(C)(C)C)cc3)cc2[nH]1)C(C)C gave a solubility kinetic [18] of 1.6 µM (≈ 1.42 µg/mL), a fold change (FC) [6] of 216 and a logD [19] of 5.3. The Vd [20] was 1.11 L/kg, the Papp [21] was 0.14 ×10⁻⁶ cm/s and the fold change (FC) [11] was 7. For the same compound, the fold change (FC) [12] was 2, the CLint scaled [22] was 122 mL/min/kg and the CLint scaled [23] was 167 mL/min/kg. It also gave a fold change (FC) [14] of 14, a Tmax [24] of 1.67 h and a Vd [25] of 0.65 L/kg. It also gave an AUC(0-inf) [26] of 13100 ng·h/mL, a fold change (FC) [27] of 61 and a fold change (FC) [16] of 4. For the same compound, the fold change (FC) [17] was 510 and the AUC(0-inf) [28] was 1390 ng·h/mL.
COC(=O)N[C@H](C(=O)N1CCC[C@H]1c1nc2ccc([C@H]3CC[C@H](c4ccc5nc([C@@H]6CCCN6C(=O)[C@@H](NC(=O)OC)C(C)C)[nH]c5c4)N3c3ccc(N4CCOCC4)cc3)cc2[nH]1)C(C)C gave a solubility kinetic [18] of 14.2 µM (≈ 13 µg/mL), a logD [19] of 3.2 and a Papp [21] of 0.73 ×10⁻⁶ cm/s. It also gave a CLint scaled [22] of 113 mL/min/kg, a CLint scaled [23] of 108 mL/min/kg and an AUC(0-inf) [2] of 2 ng·h/mL.
Compound COC(=O)N[C@H](C(=O)N1CCC[C@H]1c1nc2ccc([C@H]3CC[C@H](c4ccc5nc([C@@H]6CCCN6C(=O)[C@@H](NC(=O)OC)C(C)C)[nH]c5c4)N3c3ccc(N4CCCCC4)c(F)c3)cc2[nH]1)C(C)C has a solubility kinetic [18] of 2.5 µM (≈ 2.33 µg/mL), a logD [19] of 4.7 and a Papp [21] of 0.01 ×10⁻⁶ cm/s. For the same compound, the CLint scaled [22] was 140 mL/min/kg, the CLint scaled [23] was 162 mL/min/kg and the AUC(0-inf) [2] was 2000 ng·h/mL.
With COC(=O)N[C@H](C(=O)N1CCC[C@H]1c1nc2ccc([C@H]3CC[C@H](c4ccc5nc([C@@H]6CCCN6C(=O)[C@@H](NC(=O)OC)C(C)C)[nH]c5c4)N3c3cc(Cl)c(N4CCCCC4)c(Cl)c3)cc2[nH]1)C(C)C the solubility kinetic [18] was < 0.6 µM, the logD [19] was 5.9 and the Papp [21] was 0.03 ×10⁻⁶ cm/s. The CLint scaled [22] was < 25 mL/min/kg, the CLint scaled [23] was 50 mL/min/kg and the AUC(0-inf) [2] was 960 ng·h/mL.
